CSC inhib = blocks cancer stem cells. actives 1.1% (n = 300,000). inhibition, % at 7.5 µM. cancer stem cell-like cells viability, luminescence; in the data active = inhibition above about 75%; inconclusive = no clear call, values can overlap the other calls; tested in HMLE shEcad cells
L major viab = Leishmania major promastigote growth inhibition. Leishmania major promastigotes, resazurin fluorescence viability. inhibition, % at 10 µM. actives 9% (n = 200,000). AID 1063; in the data active = inhibition above about 50%;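 note: promastigotes grown with compound for 44 hours at 28 °C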
Beta apoptosis = blocks beta cell apoptosis | INS-1E cytokine-induced death, ATP luminescence, 48 h; percent of positive-control rescue, neutral wells zero | protection from apoptosis, % (test concentration not listed) | actives 0.8% (n = 300,000) | AID 435005;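 active = Every replicate reaches about 75%, or at least half do and their mean reaches it too, limit read from the data; inconclusive = At least half of replicates reach the limit but their mean does not; inactive = Under half of replicates reach the limit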;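 note: higher means more ATP so stronger rescue from cytokine killing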
T cruzi inh = blocks replication of Trypanosoma cruzi | T. cruzi beta-gal in NIH3T3, luminescence, 90 h | inhibition, % (test concentration not listed) | actives 1.4% (n = 300,000);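 active = mean inhibition across valid replicates above about 55%, limit read from the data; inconclusive = mean below that limit but half or more replicates reach it; inactive = mean below it, under half of replicates reach it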;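 note: signal also drops with host cell toxicity which is not excluded here; higher percent means less beta-gal luminescence so fewer parasites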
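Incubation – ≥90 h infection period, 3 h prior cell attachment · System – NIH/3T3 fibroblasts plus reporter T. cruzi · Doses – compound pinned at 50 nL/well, DMSO · Read-out basis – percent inhibition of parasite-derived β-gal signal · Signal – luminescent β-galactosidase signal after 60 min lysis · Also added – 5000 T. cruzi trypomastigotes/well · Medium – Low-serum DMEM with 2% FBS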
Mdm2-MdmX inh = human Mdm2/MdmX binding inhibition; SaOS-2 split-luciferase Mdm2/MdmX complementation, luminescence; inhibition, % at 8 µM; O15151+Q00987; AID 485346; actives 3% (n = 330,000);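 active = inhibition of at least 50% at 8 µM in the primary screen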
Target sequence (O15151 whole entry, looked up): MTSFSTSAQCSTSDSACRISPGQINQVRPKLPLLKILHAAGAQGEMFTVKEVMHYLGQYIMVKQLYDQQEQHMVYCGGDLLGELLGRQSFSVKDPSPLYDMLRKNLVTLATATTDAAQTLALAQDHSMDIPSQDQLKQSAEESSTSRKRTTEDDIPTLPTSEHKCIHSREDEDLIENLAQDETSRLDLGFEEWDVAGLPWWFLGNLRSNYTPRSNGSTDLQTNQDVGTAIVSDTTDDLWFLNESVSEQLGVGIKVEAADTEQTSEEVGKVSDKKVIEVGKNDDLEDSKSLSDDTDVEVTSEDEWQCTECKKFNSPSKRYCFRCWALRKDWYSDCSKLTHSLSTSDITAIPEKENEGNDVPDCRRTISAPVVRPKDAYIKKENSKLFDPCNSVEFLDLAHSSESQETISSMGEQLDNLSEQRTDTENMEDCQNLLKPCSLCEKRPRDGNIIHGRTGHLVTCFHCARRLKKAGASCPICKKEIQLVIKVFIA
Target sequence (Q00987 whole entry, looked up): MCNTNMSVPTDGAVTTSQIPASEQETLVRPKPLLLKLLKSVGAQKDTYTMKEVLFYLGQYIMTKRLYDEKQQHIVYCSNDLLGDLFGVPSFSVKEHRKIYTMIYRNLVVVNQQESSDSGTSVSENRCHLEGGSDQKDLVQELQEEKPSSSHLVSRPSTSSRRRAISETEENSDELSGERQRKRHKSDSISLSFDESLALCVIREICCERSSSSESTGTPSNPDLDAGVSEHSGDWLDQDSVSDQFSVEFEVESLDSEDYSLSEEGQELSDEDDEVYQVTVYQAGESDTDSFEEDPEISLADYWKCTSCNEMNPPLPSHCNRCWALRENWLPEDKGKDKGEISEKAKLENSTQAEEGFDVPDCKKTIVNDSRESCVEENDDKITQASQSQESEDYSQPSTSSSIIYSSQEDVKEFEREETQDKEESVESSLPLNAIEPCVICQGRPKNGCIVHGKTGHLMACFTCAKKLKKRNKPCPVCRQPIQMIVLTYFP
SKKanGAS inh = blocks kanamycin growth of S. pyogenes SKKanGAS strain. BacTiter-Glo, 6 h. AID 1662. inhibition, % at 7.5 µM. actives 1.3% (n = 300,000);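 active = mean replicate score, as percent of positive control median, at least 50; inconclusive = mean below 50 but one replicate at or above 50; inactive = mean and every replicate below 50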;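 note: strain carries kanamycin resistance gene driven by streptokinase promoter and grows in 40 µg/ml kanamycin; loss of luminescence reflects streptokinase promoter inhibition or plain growth inhibition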
Mdm2-MdmX conf = confirmation of human Mdm2/MdmX interaction inhibitors. shares compounds with Mdm2-MdmX inh. Mdm2-MdmX binding, luminescent assay. inhibition, % at 8 µM. actives 55% (n = 10,000). AID 489028; in the data active = inhibition above about 40%
FLuc counter = full-length luciferase inhibition in Mdm2/MdmX counter-screen; shares compounds with Mdm2-MdmX inh; SaOS-2 full-length luciferase counterscreen, luminescence; inhibition, % at 8 µM; actives 77% (n = 6,200);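 active = mean inhibition at 8 µM reaching about 37%, which flags the compound as non-specific, limit read from the data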;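 note: p53-null SaOS-2 cells with luciferase driven by a doxycycline-inducible promoter; compound on cells about two nights before reading with doxycycline added after day one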
A number is an active result; 0 = inactive; ? = inconclusive; - = not tested or not shown. Shown are actives, neighbours in structure and some others; about 9.4% of the full set was active somewhere.

SMILES	CSC inhib	L major viab	Beta apoptosis	T cruzi inh	Mdm2-MdmX inh	SKKanGAS inh	Mdm2-MdmX conf	FLuc counter
C/C(Cn1cnc([N+](=O)[O-])n1)=N\NC(=O)c1ccncc1	0	0	0	0	0	0	-	-
Cc1ccc(N(CCCCN2C(=O)c3ccccc3C2=O)C(=O)c2cccc([N+](=O)[O-])c2)cc1	0	0	0	0	0	0	-	-
CN(c1ccccc1)S(=O)(=O)c1ccc(Cl)c(C(=O)Nc2ccncc2)c1	0	-	0	-	0	-	-	-
CCCCOC(=O)NS(=O)(=O)c1sc(CC(C)C)cc1-c1ccc(Cn2c(CC)nc3c(C)cc(C)nc32)cc1	100	-	0	-	89	-	0	72
O=C(CN(c1cccc(C(F)(F)F)c1)S(=O)(=O)c1ccc(Cl)c([N+](=O)[O-])c1)NCc1ccccc1Cl	101	100	0	0	73	0	0	103
COc1ccc(C)c2sc(N(CCN(C)C)C(=O)/C=C/c3cccs3)nc12	0	-	0	0	64.9	0	0	-
Cn1nc(-c2ccccc2)c(CO)c1Oc1ccc(F)cc1	0	0	0	0	0	0	-	-
COc1ccc(-c2csc(NC(=S)NC(=O)c3cccs3)n2)cc1OC	-	0	-	0	0	?	-	-
COc1ccc(C2CC(c3cccc(OC)c3)n3nc(N)nc3N2)cc1 (centres undefined)	0	0	0	0	0	0	-	-
CCOc1ccc(C2C(C#N)=C(N)N(N(C)C)C3=C2C(=O)CC(C)(C)C3)cc1 (centres undefined)	0	-	0	0	0	0	-	-
O=C(NCc1ccco1)c1nc2c(nnn2Cc2ccccc2Cl)c(=O)[nH]1	94	0	0	0	88	0	93	0
COc1ccc2[nH]cc(C(=O)CCl)c2c1	0	-	0	61	95	0	100	51
C#CCOCCOCCOCCNc1nc(N2CCN(C(=O)C([C@@H](C)CC)n3cc(C(N)COC(=O)C(F)(F)F)nn3)CC2)nc(N2CCN(C(=O)[C@H](CCC(=O)O)n3cc(C(N)CC(C)C)nn3)CC2)n1 (some centres undefined)	0	-	0	0	0	0	-	-
COc1cccc(-c2nnc(SC(C(=O)c3c[nH]c4ccccc34)c3ccccc3)n2C)c1 (centres undefined)	0	98	0	0	56	0	0	-
Cn1c(CCN2CCCC2)nc2cc(NS(=O)(=O)c3ccc(Cl)cc3)ccc21	0	-	0	0	68.8	0	0	-
O=C(N/N=C/c1cn(-c2cccs2)nc1-c1ccccc1)c1ccccc1O	0	99.4	0	0	62.5	0	0	-
NNc1nc2c(F)cccc2s1	0	0	0	0	0	0	-	-
CCCCn1c(N)c(N(CC)C(=O)c2ccccc2F)c(=O)[nH]c1=O	0	-	0	0	0	0	-	-
COc1ccc(CN2CCC(N(CCc3ccccc3)Cc3ccccc3)CC2)c(OC)c1	?	94.1	0	60.5	86.2	0	0	-
C=C(C(=O)c1ccccc1)C(C)CC(=O)c1ccccc1 (centres undefined)	0	85.7	0	0	64.2	0	61.0	0
CCCN1CCC(NC(=O)C2CCCCC2C(=O)O)CC1 (centres undefined)	0	-	0	0	0	0	-	-
C=CCn1c(=O)c2ccccc2n2c(Sc3nnnn3-c3ccccc3)nnc12	0	56.5	0	0	53.0	0	0	-
COc1cccc(/C=C2/SC(=S)N(CCC(=O)N3CCOCC3)C2=O)c1	-	-	0	0	53	0	0	-
C/C(=N/NC(=O)c1ccc(C)s1)c1cccc(NC(=O)COc2ccc(Cl)cc2C)c1	0	0	0	0	88.8	0	0	-
O=c1cnnc(N/N=C/c2ccccn2)[nH]1	120	-	106	0	82	0	88	53
SMILES	CSC inhib	L major viab	Beta apoptosis	T cruzi inh	Mdm2-MdmX inh	SKKanGAS inh	Mdm2-MdmX conf	FLuc counter
Nc1ncnc2c1ncn2[C@@H]1O[C@H](CNCc2ccc(-c3cc(C(F)(F)F)ccc3Cl)o2)[C@@H](O)[C@H]1O	-	-	-	-	0	-	-	-
COC(=O)c1ccccc1NC(=O)CSc1nc(-c2ccco2)cc(C(F)(F)F)n1	-	0	-	-	67	-	62	74
NS(=O)(=O)c1ccc(NNC(=O)c2ccc(F)cc2F)cc1	0	-	0	0	0	0	-	-
CC(=O)N1CCc2c(sc(NC(=O)c3ccc(S(=O)(=O)N(C)C)cc3)c2C#N)C1	0	0	0	0	0	0	-	-
N/C(Cc1ccc([N+](=O)[O-])cc1)=N\OC(=O)c1ccc2ccccc2c1	0	0	0	0	88	0	0	61
O=C(COc1ccc(Cl)c(Cl)c1)NN1C(=O)C2C(C1=O)C1C=CC2C12CC2 (centres undefined)	0	0	0	0	0	0	-	-
COc1ccc(NC(=O)c2ccc(COCC(F)(F)F)cc2)cc1OC	0	0	0	0	0	0	-	-
CC1CCCCC1NC(=O)CN(C)S(=O)(=O)c1cccc2cccnc12 (centres undefined)	0	-	0	0	0	0	-	-
O=C(CCS(=O)(=O)c1ccccc1)Nc1nc2ccc(F)cc2s1	0	-	0	0	67.1	0	65.3	71.7
COc1ccc(C2NC(=O)NC(C)=C2C(=O)OC2CCC(C)CC2)cc1 (centres undefined)	0	-	0	0	0	0	-	-
CCn1nc(NC(=O)Cc2ccc(OC)cc2)c2cc3cc(C)ccc3nc21	0	-	0	0	61.7	0	0	-
COCCC(=O)N1CCC(Oc2ccc(C(=O)N(C)CCCC3CCCC3)cc2)CC1	0	-	0	0	0	0	-	-
O=C(Nc1ccccc1)NC1(C(=O)NCc2ccco2)CCCCC1	0	0	-	0	0	0	-	-
Oc1ccc(N=Nc2n[nH]c(-c3ccc(Br)cc3)n2)cc1	0	0	0	0	-	0	-	-
Cc1ccc(N2C(=O)N3[C@H](c4ccc(F)cc4)[C@@H]4C(=O)N(C5CCCCC5)C(=O)[C@@H]4[C@]3(Cc3ccccc3)C2=O)cc1	0	-	-	0	61	0	70	57
O=[N+]([O-])c1cc(Cl)c(O)c2ncccc12	-	0	-	0	51	51	54	56
CC(NCC(O)COCCC12CC3CC(CC(C3)C1)C2)c1ccccc1 (centres undefined)	105	100	88	60	100	0	99	37
CN(C)c1ccc(Sc2nnc(NC(=O)Nc3ccc(Cl)cc3Cl)s2)cc1	0	0	0	0	79.3	0	0	-
COc1cccc(-c2nc(CS(=O)CC(=O)NCCc3ccc(C)cc3)c(C)o2)c1 (centres undefined)	0	-	0	0	0	0	-	-
Cc1nn(-c2cc(N3CCCC3)ccc2[N+](=O)[O-])c(=O)c2ccccc12	0	0	0	0	0	0	-	-
COc1ccc(/C=N\NC(=O)c2sccc2C)cc1Cn1nc(C)cc1C	0	-	0	0	59	0	64	73

Source: PubChem
